Calls of active or inactive are those of the source.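 How the source made its calls, unless noted: active means calcium signal ratio cut to more than 3 SD under the fully stimulated control mean yet still positive, in both repeats and the primary screen; inactive means the rest.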
Target: Short transient receptor potential channel 4 (Mus musculus) (UniProt Q9QUQ5)
Experiment: blockers of DAMGO-evoked TRPC4 calcium flux – cell-based, Fluo4, HEK293 TRPC4beta/mu-opioid, confirmation (AID 2636;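 active means calcium signal cut by more than 3 SD below the full-agonist control yet still positive, in both repeats and the earlier primary screen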)
Settings: at 10 µM
Procedure, shortened: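 test system = TRPC4beta/mu-opioid receptor HEK293 cells | compound dosing = one dose, 10 µM final | times = dye 45 min at room temperature, compound 110 s, submaximal DAMGO 110 s | signal = kinetic fluorescence of Fluo4 calcium-sensitive dye, calcium influx | controls = no-compound wells and DAMGO maximal-stimulus wells | replication = duplicate wells for each compound, averaged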

Chain of Short transient receptor potential channel 4 (Mus musculus) (Q9QUQ5 whole entry, looked up): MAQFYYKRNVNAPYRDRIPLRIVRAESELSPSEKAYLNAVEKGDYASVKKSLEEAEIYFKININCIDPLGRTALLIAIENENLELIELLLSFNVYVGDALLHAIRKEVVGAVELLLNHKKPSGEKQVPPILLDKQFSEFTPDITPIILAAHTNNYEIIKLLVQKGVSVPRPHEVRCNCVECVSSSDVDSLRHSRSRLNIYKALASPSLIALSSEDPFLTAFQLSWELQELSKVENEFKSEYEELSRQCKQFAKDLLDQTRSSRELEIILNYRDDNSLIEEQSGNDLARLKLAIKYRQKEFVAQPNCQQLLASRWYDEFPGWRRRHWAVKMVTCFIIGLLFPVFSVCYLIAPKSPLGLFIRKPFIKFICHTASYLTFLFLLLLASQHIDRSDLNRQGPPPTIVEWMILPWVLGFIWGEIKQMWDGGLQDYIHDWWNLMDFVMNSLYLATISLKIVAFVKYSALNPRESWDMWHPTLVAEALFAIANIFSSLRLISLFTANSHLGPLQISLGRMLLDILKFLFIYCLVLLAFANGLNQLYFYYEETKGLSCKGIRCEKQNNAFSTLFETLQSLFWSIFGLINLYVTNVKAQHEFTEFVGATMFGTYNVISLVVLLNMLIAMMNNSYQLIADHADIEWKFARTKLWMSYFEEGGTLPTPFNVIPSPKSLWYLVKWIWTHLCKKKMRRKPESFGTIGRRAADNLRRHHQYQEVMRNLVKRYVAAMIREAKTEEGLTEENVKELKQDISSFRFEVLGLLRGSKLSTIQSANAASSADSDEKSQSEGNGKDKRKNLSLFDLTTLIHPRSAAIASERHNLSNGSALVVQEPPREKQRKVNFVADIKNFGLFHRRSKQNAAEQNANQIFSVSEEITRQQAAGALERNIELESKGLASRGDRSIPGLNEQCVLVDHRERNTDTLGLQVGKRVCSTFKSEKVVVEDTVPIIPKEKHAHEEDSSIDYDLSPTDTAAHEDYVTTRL

outcome, inactive:
COc1ccc(-n2nc(C(=O)NCC(=O)NCCCN3CC(C)CC(C)C3)c3ccccc3c2=O)cc1Cl (stereo not given)
Cc1cc(OCC(=O)N(C(C)C)C(C)C)cc(C)c1Br
CCCCCCn1c(N2CCN(c3ccccc3)CC2)nc2c1c(=O)n(C)c(=O)n2C
CCC(=O)NC(C)C(c1cccs1)N1CCN(c2ccccc2)CC1 (stereo not given)
Cc1ccc(-c2nnc(N3CCC(C)CC3)c3ccccc23)cc1C
Cc1cc(C(C)(C)C)c(O)c(C)c1CC1=NCCN1
Cc1sc2ncnc(NCC(c3ccccc3)N(C)C)c2c1C (stereo not given)
O=C(NCc1ccccc1)C1=C[C@H](c2ccc(Br)cc2)C[C@H](OCc2ccc(CO)cc2)O1
O=C(Nc1ccccc1)C1=C[C@H](C2CCCCC2)C[C@H](OCc2ccc(CO)cc2)O1
Cc1ccc(S(=O)(=O)N2CCC(N3CCN(C)CC3)CC2)cc1Cl
Cc1cc(OCC(=O)NC2CCCCC2)ccc1Cl
O=[N+]([O-])c1ccc(/C=N/Nc2nc(N3CCCCC3)nc(N3CCCCC3)n2)o1
Cc1cccc(/C=N/NC(=O)c2cccc(Cl)c2)n1
S=C(NCCc1ccccn1)NC1CCCCC1
Cc1cccc(Cc2c(C)nc3c(C(=O)NCc4ccco4)cnn3c2C)c1
Cc1ccc(Cn2c(=N)c(C(=O)NC3CCCC3)cc3c(=O)n4ccccc4nc32)cc1
COC(=O)[C@@]12CCCCN1[C@H](c1ccc(-c3cccc(Cl)c3)c(OC)c1)[C@H]1C(=O)N(C)C(=O)[C@H]12
CC1=C(C(=O)NCc2ccccc2)C(c2cc(Br)cc(Br)c2OC(C)C)NC(=O)N1 (stereo not given)
CC1Cc2ccccc2N1C(=O)CSc1nc2c(c(=O)n(C)c(=O)n2C)n1Cc1ccc(F)cc1 (stereo not given)
CCN1CCN(c2ccc(S(=O)(=O)N3CCOCC3)cc2NC(=O)c2ccccc2OC(F)F)CC1
O=C1C(Cl)=C(Nc2cccc(O)c2)C(=O)N1Cc1ccccc1
O=C(NCc1ccccc1)C1=C[C@H](c2ccc(C(F)(F)F)cc2)C[C@H](OCc2ccc(CO)cc2)O1
COc1ccc(C)c(NC(=O)NCCc2cnc[nH]2)c1
CN(C)CCNc1ccc(Cl)cc1[N+](=O)[O-]
CCn1c(O)c(N=NC(=O)c2cccc(S(=O)(=O)N3CCCCC3)c2)c2ccccc21
Cc1onc(-c2ccccc2)c1C(=O)NNC(=S)NC(=O)c1ccc2c(c1)OCO2
COc1ccc(Cl)cc1C(=O)NCCN(C)C
O=C1NCN(c2ccccc2)C12CCN(CCCC(c1ccc(F)cc1)c1ccc(F)cc1)CC2
Cc1ccc(/C=N/NC(=O)NC2CCCCC2)o1
O=C(Nc1cccc(Cl)c1)c1cnn2cccnc12
COc1c(C)cc(C(=O)C2CCCN(Cc3cccc4nccnc34)C2)cc1C (stereo not given)
O=C(c1cccc([N+](=O)[O-])c1)N1CCCC(C(=O)N2CCCCCC2)C1 (stereo not given)
CCOc1ccc(-n2c(SCC(=O)O)nc3sc4c(c3c2=O)CCCC4)cc1
Cc1cc(-c2ccc(C)c(S(=O)(=O)N3CCN(C(=O)c4ccco4)CC3)c2)on1
O=C(NC1CCN(Cc2ccccc2)CC1)C12CC3CC(CC(C3)C1)C2
Cc1cccc(/C=N/NC(=O)c2cc(Br)ccc2O)n1
C1CCN(c2nc(N3CCCC3)nc(N3CCNCC3)n2)C1
CNc1nc(N2CCc3ccccc32)ncc1F
Cc1cccc(Cn2c(N3CCN(c4ccccc4)CC3)nc3c2c(=O)n(C)c(=O)n3C)c1
O=C(Nc1cccc(Cl)c1)N1CCN(C/C=C/c2ccccc2)CC1

Target: Short transient receptor potential channel 4 (Mus musculus) (UniProt Q9QUQ5)
Experiment: blockers of DAMGO-evoked TRPC4 calcium flux – cell-based, second round, Fluo4, HEK293 TRPC4beta/mu-opioid, 1 µM, confirmation (AID 2637)
Settings: at 1 µM
Procedure, shortened: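 Test system: HEK293 stable line co-expressing TRPC4beta and mu-opioid receptor. Compound dosing: single test compound concentration, 1 µM final. Measured by: Fluo4 calcium fluorescence, kinetic real-time read after baseline. Incubation: Fluo4 loading 45 min, compound exposure 110 s. Probe or stimulus: sequential submaximal then maximal DAMGO stimulation. Controls: ECmax and compound-free wells.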

outcome, inactive:
COc1ccc(-n2nc(C(=O)NCC(=O)NCCCN3CC(C)CC(C)C3)c3ccccc3c2=O)cc1Cl (stereo not given)
Cc1cc(OCC(=O)N(C(C)C)C(C)C)cc(C)c1Br
CCCCCCn1c(N2CCN(c3ccccc3)CC2)nc2c1c(=O)n(C)c(=O)n2C
CCC(=O)NC(C)C(c1cccs1)N1CCN(c2ccccc2)CC1 (stereo not given)
Cc1ccc(-c2nnc(N3CCC(C)CC3)c3ccccc23)cc1C
Cc1cc(C(C)(C)C)c(O)c(C)c1CC1=NCCN1
Cc1sc2ncnc(NCC(c3ccccc3)N(C)C)c2c1C (stereo not given)
O=C(NCc1ccccc1)C1=C[C@H](c2ccc(Br)cc2)C[C@H](OCc2ccc(CO)cc2)O1
O=C(Nc1ccccc1)C1=C[C@H](C2CCCCC2)C[C@H](OCc2ccc(CO)cc2)O1
Cc1ccc(S(=O)(=O)N2CCC(N3CCN(C)CC3)CC2)cc1Cl
Cc1cc(OCC(=O)NC2CCCCC2)ccc1Cl
O=[N+]([O-])c1ccc(/C=N/Nc2nc(N3CCCCC3)nc(N3CCCCC3)n2)o1
Cc1cccc(/C=N/NC(=O)c2cccc(Cl)c2)n1
S=C(NCCc1ccccn1)NC1CCCCC1
Cc1cccc(Cc2c(C)nc3c(C(=O)NCc4ccco4)cnn3c2C)c1
Cc1ccc(Cn2c(=N)c(C(=O)NC3CCCC3)cc3c(=O)n4ccccc4nc32)cc1
COC(=O)[C@@]12CCCCN1[C@H](c1ccc(-c3cccc(Cl)c3)c(OC)c1)[C@H]1C(=O)N(C)C(=O)[C@H]12
CC1=C(C(=O)NCc2ccccc2)C(c2cc(Br)cc(Br)c2OC(C)C)NC(=O)N1 (stereo not given)
CC1Cc2ccccc2N1C(=O)CSc1nc2c(c(=O)n(C)c(=O)n2C)n1Cc1ccc(F)cc1 (stereo not given)
CCN1CCN(c2ccc(S(=O)(=O)N3CCOCC3)cc2NC(=O)c2ccccc2OC(F)F)CC1
O=C1C(Cl)=C(Nc2cccc(O)c2)C(=O)N1Cc1ccccc1
O=C(NCc1ccccc1)C1=C[C@H](c2ccc(C(F)(F)F)cc2)C[C@H](OCc2ccc(CO)cc2)O1
COc1ccc(C)c(NC(=O)NCCc2cnc[nH]2)c1
CN(C)CCNc1ccc(Cl)cc1[N+](=O)[O-]
CCn1c(O)c(N=NC(=O)c2cccc(S(=O)(=O)N3CCCCC3)c2)c2ccccc21
Cc1onc(-c2ccccc2)c1C(=O)NNC(=S)NC(=O)c1ccc2c(c1)OCO2
COc1ccc(Cl)cc1C(=O)NCCN(C)C
O=C1NCN(c2ccccc2)C12CCN(CCCC(c1ccc(F)cc1)c1ccc(F)cc1)CC2
Cc1ccc(/C=N/NC(=O)NC2CCCCC2)o1
O=C(Nc1cccc(Cl)c1)c1cnn2cccnc12
COc1c(C)cc(C(=O)C2CCCN(Cc3cccc4nccnc34)C2)cc1C (stereo not given)
O=C(c1cccc([N+](=O)[O-])c1)N1CCCC(C(=O)N2CCCCCC2)C1 (stereo not given)
CCOc1ccc(-n2c(SCC(=O)O)nc3sc4c(c3c2=O)CCCC4)cc1
Cc1cc(-c2ccc(C)c(S(=O)(=O)N3CCN(C(=O)c4ccco4)CC3)c2)on1
O=C(NC1CCN(Cc2ccccc2)CC1)C12CC3CC(CC(C3)C1)C2
Cc1cccc(/C=N/NC(=O)c2cc(Br)ccc2O)n1
C1CCN(c2nc(N3CCCC3)nc(N3CCNCC3)n2)C1
CNc1nc(N2CCc3ccccc32)ncc1F
Cc1cccc(Cn2c(N3CCN(c4ccccc4)CC3)nc3c2c(=O)n(C)c(=O)n3C)c1
O=C(Nc1cccc(Cl)c1)N1CCN(C/C=C/c2ccccc2)CC1
